# ChEMBL document CHEMBL1142136, “Contribution of target gene mutations and efflux to decreased susceptibility of Salmonella enterica serovar typhimurium to fluoroquinolones and other antimicrobials” (2007)
# Experiments:
# Assay type in all cases: functional, Salmonella enterica subsp. enterica serovar Typhimurium
# Salmonella typhimurium [1] = assay: Antimicrobial activity against Salmonella enterica serovar Typhimurium CHS38 gyrA+ with GyrA D87G mutation
# Method in brief: (§1)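 MICs measured by broth microdilution on the Sensititre automated system and interpreted by CLSI broth microdilution standards. Ciprofloxacin was also tested by agar dilution, widening the range to 0.0075–128 μg/ml. Quality control strains were E. coli ATCC 25922 and 35218, E. faecalis ATCC 29212, S. aureus ATCC 29213 and P. aeruginosa ATCC 27853.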
# Salmonella typhimurium [2] = assay: Antimicrobial activity against Salmonella enterica serovar Typhimurium S21-1 GyrA S83F mutant; method in brief: as §1
# Salmonella typhimurium [3] = assay: Antimicrobial activity against Salmonella enterica serovar Typhimurium CHS18 tolC::Kan with GyrA S38F mutation; method in brief: as §1
# Salmonella typhimurium [4] = assay: Antimicrobial activity against Salmonella enterica serovar Typhimurium S21-3 gyrA+ with ParC S80I mutation; method in brief: as §1
# Salmonella typhimurium [5] = assay: Antimicrobial activity against Salmonella enterica serovar Typhimurium S21 gyrA+; method in brief: as §1
# Salmonella typhimurium [6] = assay: Antimicrobial activity against Salmonella enterica serovar Typhimurium CHS14 acrAB::Kan with GyrA D87G mutation; method in brief: as §1
# Salmonella typhimurium [7] = assay: Antimicrobial activity against Salmonella enterica serovar Typhimurium S21; method in brief: as §1
# Salmonella typhimurium [8] = assay: Antimicrobial activity against Salmonella enterica serovar Typhimurium CS3 acrAB::Kan with GyrA S83F, D87N, ParC S80I mutation; method in brief: as §1
# Salmonella typhimurium [9] = assay: Antimicrobial activity against Salmonella enterica serovar Typhimurium CS3 gyrA+ with GyrA S83F, D87N, ParC S80I mutation; method in brief: as §1
# Salmonella typhimurium [10] = assay: Antimicrobial activity against Salmonella enterica serovar Typhimurium S21-2 with GyrA S83F, ParC S80I mutation; method in brief: as §1
# Salmonella typhimurium [11] = assay: Antimicrobial activity against Salmonella enterica serovar Typhimurium CS3 with GyrA S83F, D87N, ParC S80I mutation; method in brief: as §1
# Salmonella typhimurium [12] = assay: Antimicrobial activity against Salmonella enterica serovar Typhimurium CHS38 with GyrA D87G mutation; method in brief: as §1
# Salmonella typhimurium [13] = assay: Antimicrobial activity against Salmonella enterica serovar Typhimurium CS9 with GyrA S83F, D87N, ParC S80I mutation; method in brief: as §1
# Salmonella typhimurium [14] = assay: Antimicrobial activity against Salmonella enterica serovar Typhimurium S21-2 acrAB::Kan with GyrA S83F, ParC S80I mutation; method in brief: as §1
# Salmonella typhimurium [15] = assay: Antimicrobial activity against Salmonella enterica serovar Typhimurium S21-4 tolC::Kan with GyrA S83F, ParC S80I mutation; method in brief: as §1
# Salmonella typhimurium [16] = assay: Antimicrobial activity against Salmonella enterica serovar Typhimurium GyrA S21-1 acrAB::Kan with GyrA S83F mutation; method in brief: as §1
# Salmonella typhimurium [17] = assay: Antimicrobial activity against Salmonella enterica serovar Typhimurium CHS18 acrAB::Kan with GyrA S38F mutation; method in brief: as §1
# Salmonella typhimurium [18] = assay: Antimicrobial activity against Salmonella enterica serovar Typhimurium S21-2 gyrA+ with ParC S80I mutation; method in brief: as §1
# Salmonella typhimurium [19] = assay: Antimicrobial activity against Salmonella enterica serovar Typhimurium CHS14 tolC::Kan with GyrA D87G mutant; method in brief: as §1
# Salmonella typhimurium [20] = assay: Antimicrobial activity against Salmonella enterica serovar Typhimurium S21-3 tolC::Kan with GyrA S83F, ParC S80I mutation; method in brief: as §1
# Salmonella typhimurium [21] = assay: Antimicrobial activity against Salmonella enterica serovar Typhimurium CHS38 tolC::Kan with GyrA D87G mutation; method in brief: as §1
# Salmonella typhimurium [22] = assay: Antimicrobial activity against Salmonella enterica serovar Typhimurium CS1 acrAB::Kan with GyrA S83F, D87N, ParC S80I mutation; method in brief: as §1
# Salmonella typhimurium [23] = assay: Antimicrobial activity against Salmonella enterica serovar Typhimurium CS9 gyrA+ with GyrA S83F, D87N, ParC S80I mutation; method in brief: as §1
# Salmonella typhimurium [24] = assay: Antimicrobial activity against Salmonella enterica serovar Typhimurium CS1 with GyrA S83F, D87N, ParC S80I mutation; method in brief: as §1
# Salmonella typhimurium [25] = assay: Antimicrobial activity against Salmonella enterica serovar Typhimurium S21-4 with GyrA S83F, ParC S80I mutation; method in brief: as §1
# Salmonella typhimurium [26] = assay: Antimicrobial activity against Salmonella enterica serovar Typhimurium S21-4 gyrA+ with ParC S80I mutation; method in brief: as §1
# Salmonella typhimurium [27] = assay: Antimicrobial activity against Salmonella enterica serovar Typhimurium S21-1 tolC::Kan with GyrA S83F mutation; method in brief: as §1
# Salmonella typhimurium [28] = assay: Antimicrobial activity against Salmonella enterica serovar Typhimurium CHS18 with GyrA S38F mutation; method in brief: as §1
# Salmonella typhimurium [29] = assay: Antimicrobial activity against Salmonella enterica serovar Typhimurium S21-1 gyrA+; method in brief: as §1
# Salmonella typhimurium [30] = assay: Antimicrobial activity against Salmonella enterica serovar Typhimurium S21 tolC::Kan
# Method in brief: (§2)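 MICs by automated broth microdilution panels, interpreted to CLSI broth microdilution standards. Ciprofloxacin additionally tested by agar dilution across 0.0075 to 128 μg/ml. Quality control strains: E. coli ATCC 25922 and 35218, Enterococcus faecalis ATCC 29212, S. aureus ATCC 29213, P. aeruginosa ATCC 27853. Test strains are kanamycin-marked deletion mutants of ground-beef isolate S21.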
# Salmonella typhimurium [31] = assay: Antimicrobial activity against Salmonella enterica serovar Typhimurium CS1 tolC::Kan with GyrA S83F, D87N, ParC S80I mutation; method in brief: as §1
# Salmonella typhimurium [32] = assay: Antimicrobial activity against Salmonella enterica serovar Typhimurium CHS18 gyrA+ with GyrA S38F mutation; method in brief: as §1
# Salmonella typhimurium [33] = assay: Antimicrobial activity against Salmonella enterica serovar Typhimurium CS1 gyrA+ with GyrA S83F, D87N, ParC S80I mutation; method in brief: as §1
# Salmonella typhimurium [34] = assay: Antimicrobial activity against Salmonella enterica serovar Typhimurium CHS14 with GyrA D87G mutation; method in brief: as §1
# Salmonella typhimurium [35] = assay: Antimicrobial activity against Salmonella enterica serovar Typhimurium S21-4 acrAB::Kan with GyrA S83F, ParC S80I mutation; method in brief: as §1
# Salmonella typhimurium [36] = assay: Antimicrobial activity against Salmonella enterica serovar Typhimurium S21-3 with GyrA S83F, ParC S80I mutation; method in brief: as §1
# Salmonella typhimurium [37] = assay: Antimicrobial activity against Salmonella enterica serovar Typhimurium S21-3 acrAB::Kan with GyrA S83F, ParC S80I mutation; method in brief: as §1
# Salmonella typhimurium [38] = assay: Antimicrobial activity against Salmonella enterica serovar Typhimurium S21-2 tolC::Kan with GyrA S83F, ParC S80I mutation; method in brief: as §1
# Salmonella typhimurium [39] = assay: Antimicrobial activity against Salmonella enterica serovar Typhimurium CS9 acrAB::Kan with GyrA S83F, D87N, ParC S80I mutation; method in brief: as §1
# Salmonella typhimurium [40] = assay: Antimicrobial activity against Salmonella enterica serovar Typhimurium S21 acrAB::Kan; method in brief: as §2
# Salmonella typhimurium [41] = assay: Antimicrobial activity against Salmonella enterica serovar Typhimurium CHS38 acrAB::Kan with GyrA D87G mutation; method in brief: as §1
# Salmonella typhimurium [42] = assay: Antimicrobial activity against Salmonella enterica serovar Typhimurium CS9 tolC::Kan with GyrA S83F, D87N, ParC S80I mutation; method in brief: as §1
# Salmonella typhimurium [43] = assay: Antimicrobial activity against Salmonella enterica serovar Typhimurium CS3 tolC::Kan with GyrA S83F, D87N, parC S80I mutation; method in brief: as §1
# Salmonella typhimurium [44] = assay: Antimicrobial activity against Salmonella enterica serovar Typhimurium CHS14 gyrA+ with GyrA D87G mutation; method in brief: as §1
compound,measurement,setting,value
O=C(O)c1cn(-c2ccc(F)cc2)c2cc(N3CCNCC3)c(F)cc2c1=O [SARAFLOXACIN],MIC,Salmonella typhimurium [1],< 0.015 µg/mL
same,MIC,Salmonella typhimurium [2],1 µg/mL
same,MIC,Salmonella typhimurium [3],0.03 µg/mL
same,MIC,Salmonella typhimurium [4],1 µg/mL
same,MIC,Salmonella typhimurium [5],0.03 µg/mL
same,MIC,Salmonella typhimurium [6],< 0.015 µg/mL
same,MIC,Salmonella typhimurium [7],0.03 µg/mL
same,MIC,Salmonella typhimurium [8],4 µg/mL
same,MIC,Salmonella typhimurium [9],0.06 µg/mL
same,MIC,Salmonella typhimurium [10],8 µg/mL
same,MIC,Salmonella typhimurium [11],16 µg/mL
same,MIC,Salmonella typhimurium [12],0.12 µg/mL
same,MIC,Salmonella typhimurium [13],> 16 µg/mL
same,MIC,Salmonella typhimurium [14],0.5 µg/mL
same,MIC,Salmonella typhimurium [15],0.5 µg/mL
same,MIC,Salmonella typhimurium [16],0.12 µg/mL
same,MIC,Salmonella typhimurium [17],0.03 µg/mL
same,MIC,Salmonella typhimurium [18],0.25 µg/mL
same,MIC,Salmonella typhimurium [19],< 0.015 µg/mL
same,MIC,Salmonella typhimurium [20],0.5 µg/mL
same,MIC,Salmonella typhimurium [21],< 0.015 µg/mL
same,MIC,Salmonella typhimurium [22],4 µg/mL
same,MIC,Salmonella typhimurium [23],0.03 µg/mL
same,MIC,Salmonella typhimurium [24],16 µg/mL
same,MIC,Salmonella typhimurium [25],> 16 µg/mL
same,MIC,Salmonella typhimurium [26],2 µg/mL
same,MIC,Salmonella typhimurium [27],0.12 µg/mL
same,MIC,Salmonella typhimurium [28],0.25 µg/mL
same,MIC,Salmonella typhimurium [29],0.03 µg/mL
same,MIC,Salmonella typhimurium [30],< 0.015 µg/mL
same,MIC,Salmonella typhimurium [31],4 µg/mL
same,MIC,Salmonella typhimurium [32],0.06 µg/mL
same,MIC,Salmonella typhimurium [33],0.06 µg/mL
same,MIC,Salmonella typhimurium [34],0.25 µg/mL
same,MIC,Salmonella typhimurium [35],0.5 µg/mL
same,MIC,Salmonella typhimurium [36],> 16 µg/mL
same,MIC,Salmonella typhimurium [37],0.5 µg/mL
same,MIC,Salmonella typhimurium [38],0.5 µg/mL
same,MIC,Salmonella typhimurium [39],4 µg/mL
same,MIC,Salmonella typhimurium [40],< 0.015 µg/mL
same,MIC,Salmonella typhimurium [41],0.03 µg/mL
same,MIC,Salmonella typhimurium [42],4 µg/mL
same,MIC,Salmonella typhimurium [43],4 µg/mL
same,MIC,Salmonella typhimurium [44],0.03 µg/mL
